In PMC4492651 (Drug Design, Development and Therapy, 2015):
Like-named read-outs stand apart in the source and are kept apart here.

Key:
[1] = test system: carrageenan-induced thrombosis; assay: Model of carrageenan-induced thrombosis; format: in vivo, KM mice; settings: n=10; for Black tail length (cm) 24 hours / Black tail occurrence (%) 24 hours: 24 hours after carrageenan; for Black tail length (cm) 24 hours / Black tail length (cm) 48 hours: mean ± SD; for Black tail length (cm) 48 hours / Black tail occurrence (%) 48 hours: 48 hours after carrageenan
[2] = test system: GSH-Px, SOD, NO and MDA in brain tissue; assay: Antioxidant stress activity in vivo after I/R; set-up: species or system Sprague Dawley rats; settings: I/R rats; for content of SOD in comparison with the model group: 3d 10, 20 and 50 mg/kg, NBP 20 mg/kg, Eda 3.0 mg/kg
Method in brief: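 Male Sprague Dawley rats underwent filament MCAO, 2 h occlusion then reperfusion. Test compound (10, 20, 50 mg/kg; model vehicle oil) given ip 15 min after MCAO onset. At 24 h reperfusion, under chloral hydrate, brains were rinsed in cold saline; ischemic core and penumbra were separated and stored at −70°C. After protein assay, T-SOD and GSH-Px activities, MDA and NO were measured by kits. n=10, mean ± SD, ANOVA/Newman–Keuls.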

[3] = test system: transient middle cerebral artery occlusion; set-up: species or system Sprague Dawley rats; settings: rat, in vivo, ip
HT22 cells = assay: H2O2-induced cytotoxicity in HT22 cells; format: cell-based, murine; settings: Mus musculus, HT-22, read-out: H2O2-treated HT22 viability percentage
Method in brief: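 Murine HT22 cells in DMEM with 10% newborn calf serum, 37°C, 5% CO2. Seeded at 20,000 cells/well and grown 24 h. Pretreated in quadruplicate with test compound (10–100 µM) for 2 h, exposed to 500 µM H2O2 for 1 h, then given fresh medium for 12 h. Viability by MTT. Four separate experiments, mean ± SD.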

[4] = 50 mg/kg by gavage daily for 2 days
[5] = 3 mg/kg by gavage daily for 2 days

| Structure (SMILES) | Black tail length (cm) 24 hours [1, 4] [cm] | Black tail occurrence (%) 24 hours [1, 4] [%] | Black tail length (cm) 48 hours [1, 4] [cm] | Black tail occurrence (%) 48 hours [1, 4] [%] | NO activity ([2]; 20 mg/kg, 24 hours postreperfusion, model 1.51) [U/mg] | content of SOD in comparison with the model group [2] | infarct size reduced by ([3]; 20 mg/kg) [%] | viability at 100 µM (HT22 cells) [%] | levels of GSH-Px activity vs model animals ([2]; ischemic core, 3d 50 mg/kg, Eda 3 mg/kg) | infarct size reduced by ([3]; 3 mg/kg) [%] | Black tail length (cm) 24 hours [1, 5] [cm] | Black tail occurrence (%) 24 hours [1, 5] [%] | Black tail length (cm) 48 hours [1, 5] [cm] | Black tail occurrence (%) 48 hours [1, 5] [%] |
| --- | --- | --- | --- | --- | --- | --- | --- | --- | --- | --- | --- | --- | --- | --- |
| CC(=O)Oc1ccccc1C(=O)O [ASP, aspirin] | 1.5±0.5 | 30 | 2.4±0.6 | 40 | – | – | – | – | – | – | – | – | – | – |
| CCCCC1OC(=O)c2ccccc21 (centres unmarked) [NBP, 3-n-butylphthalide] | 3.1±0.3 | 30 | 3.5±0.5 | 50 | 0.92 | increased | 26.19 | 71.5 | – | – | – | – | – | – |
| CC1=NN(c2ccccc2)C(=O)C1 [Eda, edaravone] | – | – | – | – | – | increased | – | 69.9 | significantly higher | 69.65 | 4.6±1.7 | 70 | 4.5±1.8 | 80 |
